According to ChEMBL document CHEMBL2434871, “Discovery of a potent dual EGFR/HER-2 inhibitor L-2 (selatinib) for the treatment of cancer” (Eur J Med Chem, 2013):

What was measured:
[1] = biological target: Epidermal growth factor receptor (Homo sapiens, UniProt P00533); assay: Inhibition of EGFR (unknown origin) using poly-(Glu4-Tyr) as substrate after 1 hr by ELISA-based spectrophotometry
[2] = biological target: Receptor tyrosine-protein kinase erbB-2 (Homo sapiens, UniProt P04626); assay: Inhibition of HER-2 (unknown origin) using poly-(Glu4-Tyr) as substrate after 1 hr by ELISA-based spectrophotometry
Method in brief: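 ELISA on plates pre-coated with poly(Glu,Tyr 4:1) substrate. Serially diluted compounds plus ATP were added in 50 mM HEPES pH 7.4 containing 20 mM MgCl₂, 0.2 mM MnCl₂, 0.1 mM Na₃VO₄ and 1 mM DTT. Phosphotyrosine was detected with anti-phosphotyrosine antibody PY99 (1:500), then HRP anti-mouse IgG, then o-phenylenediamine/H₂O₂ at pH 5.5.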

[3] = tested on: NCI-N87; assay: Cytotoxicity against human NCI-N87 cells after 72 hrs by SRB assay; assay type: functional, cell-based; settings: NCI-N87, 72 h
[4] = tested on: BT-474; assay: Cytotoxicity against human BT474 cells after 72 hrs by SRB assay; assay type: functional, cell-based; settings: BT-474, 72 h
[5] = Elimination half life in Wistar rat at 100 mg/kg, po; assay type: ADME, organism-based; set-up: dose 100 mg/kg, route oral; settings: in vivo, read-out: beta t1/2 (converted)
Method in brief: (§1)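 Male Wistar rats (220 ± 10 g), n = 4 per group, given the tosylate salt orally by gavage at 100 mg/kg, suspended in 0.5% sodium carboxymethylcellulose. Blood was sampled at 0.25 to 24 h. Parent compound and the lapatinib metabolite were extracted by C18 solid-phase extraction and analysed by LC/MSn.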

[6] = tested on: Rattus norvegicus; assay: AUC (0 to t) in Wistar rat at 100 mg/kg, po assessed as lapatinib; assay type: ADME, organism-based, Plasma; set-up: dose 100 mg/kg, route oral; settings: in vivo; method in brief: as §1
[7] = tested on: Rattus norvegicus; assay: AUC (0 to infinity) in Wistar rat at 100 mg/kg, po assessed as lapatinib; assay type: ADME, organism-based, Plasma; set-up: time infinity, dose 100 mg/kg, route oral; settings: in vivo; method in brief: as §1
[8] = Mean residence time in Wistar rat at 100 mg/kg, po; assay type: ADME, organism-based; set-up: dose 100 mg/kg, route oral; settings: in vivo; method in brief: as §1
[9] = AUC (0 to t) in Wistar rat at 100 mg/kg, po; assay type: ADME, organism-based; set-up: dose 100 mg/kg, route oral; settings: plasma; method in brief: as §1
[10] = Cmax in Wistar rat at 100 mg/kg, po; assay type: ADME, organism-based; set-up: dose 100 mg/kg, route oral; settings: in vivo; method in brief: as §1
[11] = tested on: Rattus norvegicus; assay: Mean residence time in Wistar rat at 100 mg/kg, po assessed as lapatinib; assay type: ADME, organism-based; set-up: dose 100 mg/kg, route oral; settings: in vivo; method in brief: as §1
[12] = tested on: Rattus norvegicus; assay: Cmax in Wistar rat at 100 mg/kg, po assessed as lapatinib; assay type: ADME, organism-based; set-up: dose 100 mg/kg, route oral; settings: in vivo; method in brief: as §1
[13] = tested on: Rattus norvegicus; assay: Elimination half life in Wistar rat at 100 mg/kg, po assessed as lapatinib; assay type: ADME, organism-based; set-up: dose 100 mg/kg, route oral; settings: in vivo; method in brief: as §1
[14] = Tmax in Wistar rat at 100 mg/kg, po; assay type: ADME, organism-based; set-up: dose 100 mg/kg, route oral; settings: in vivo; method in brief: as §1
[15] = AUC (0 to infinity) in Wistar rat at 100 mg/kg, po; assay type: ADME, organism-based; set-up: time infinity, dose 100 mg/kg, route oral; settings: plasma; method in brief: as §1
[16] = tested on: Rattus norvegicus; assay: Tmax in Wistar rat at 100 mg/kg, po assessed as lapatinib; assay type: ADME, organism-based; set-up: dose 100 mg/kg, route oral; settings: in vivo; method in brief: as §1
[17] = tested on: Mus musculus; assay: Toxicity in BALB/c athymic mouse xenografted with human SKOV3 cells assessed as bloody stool at 200 mg/kg, po qd after 4 days; assay type: organism-based, SK-OV-3; set-up: dose 200 mg/kg, route oral; settings: in vivo, 96 h
[18] = tested on: Mus musculus; assay: Toxicity in BALB/c athymic mouse xenografted with human NCI-N87 cells assessed as bloody stool at 200 mg/kg, po qd after 4 days; assay type: organism-based; set-up: dose 200 mg/kg, route oral; settings: in vivo, 96 h
[19] = tested on: Mus musculus; assay: Toxicity in BALB/c athymic mouse xenografted with human SKOV3 cells assessed as hematuria at 200 mg/kg, po qd after 4 days; assay type: organism-based, SK-OV-3; set-up: dose 200 mg/kg, route oral; settings: in vivo, 96 h
[20] = tested on: Mus musculus; assay: Toxicity in BALB/c athymic mouse xenografted with human SKOV3 cells assessed as weight loss at 200 mg/kg, po qd after 4 days; assay type: organism-based, SK-OV-3; set-up: dose 200 mg/kg, route oral; settings: in vivo, 96 h
[21] = tested on: Mus musculus; assay: Toxicity in BALB/c athymic mouse xenografted with human NCI-N87 cells assessed as weight loss at 200 mg/kg, po qd after 4 days; assay type: organism-based; set-up: dose 200 mg/kg, route oral; settings: in vivo, 96 h
[22] = Aqueous solubility of the compound at 25 degC by shake-flask method; assay type: physicochemical; settings: unbuffered water
[23] = tested on: Mus musculus; assay: Toxicity in BALB/c athymic mouse xenografted with human NCI-N87 cells assessed as hematuria at 200 mg/kg, po qd after 4 days; assay type: organism-based; set-up: dose 200 mg/kg, route oral; settings: in vivo, 96 h
[24] = tested on: SK-OV-3; assay: Antitumor activity against human SKOV3 cells xenografted in BALB/c athymic mouse assessed as tumor regression at 200 mg/kg, po qd after 21 days relative to vehicle-treated control; settings: SK-OV-3, po, 504 h, read-out: TGI
[25] = tested on: NCI-N87; assay: Antitumor activity against human NCI-N87 cells xenografted in BALB/c athymic mouse assessed as tumor regression at 200 mg/kg, po qd after 28 days relative to vehicle-treated control; assay type: functional; settings: NCI-N87, 672 h, read-out: TGI
Method in brief: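 Female BALB/c athymic mice, 4–6 weeks old, received 2 × 10⁶ NCI-N87 or SK-OV-3 cells s.c. in the right flank. At a tumor volume of 100–300 mm³ they were randomized (control n = 10, treated n = 6). Tosylate salt was given at 200 mg/kg qd by oral gavage, and controls received vehicle. Tumor volume was taken as length × width²/2 by caliper. Inhibition = (1 − T/C) × 100% on mean relative tumor volume (RTV). Two-tailed t test.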

Sequence of Epidermal growth factor receptor (P00533 whole entry): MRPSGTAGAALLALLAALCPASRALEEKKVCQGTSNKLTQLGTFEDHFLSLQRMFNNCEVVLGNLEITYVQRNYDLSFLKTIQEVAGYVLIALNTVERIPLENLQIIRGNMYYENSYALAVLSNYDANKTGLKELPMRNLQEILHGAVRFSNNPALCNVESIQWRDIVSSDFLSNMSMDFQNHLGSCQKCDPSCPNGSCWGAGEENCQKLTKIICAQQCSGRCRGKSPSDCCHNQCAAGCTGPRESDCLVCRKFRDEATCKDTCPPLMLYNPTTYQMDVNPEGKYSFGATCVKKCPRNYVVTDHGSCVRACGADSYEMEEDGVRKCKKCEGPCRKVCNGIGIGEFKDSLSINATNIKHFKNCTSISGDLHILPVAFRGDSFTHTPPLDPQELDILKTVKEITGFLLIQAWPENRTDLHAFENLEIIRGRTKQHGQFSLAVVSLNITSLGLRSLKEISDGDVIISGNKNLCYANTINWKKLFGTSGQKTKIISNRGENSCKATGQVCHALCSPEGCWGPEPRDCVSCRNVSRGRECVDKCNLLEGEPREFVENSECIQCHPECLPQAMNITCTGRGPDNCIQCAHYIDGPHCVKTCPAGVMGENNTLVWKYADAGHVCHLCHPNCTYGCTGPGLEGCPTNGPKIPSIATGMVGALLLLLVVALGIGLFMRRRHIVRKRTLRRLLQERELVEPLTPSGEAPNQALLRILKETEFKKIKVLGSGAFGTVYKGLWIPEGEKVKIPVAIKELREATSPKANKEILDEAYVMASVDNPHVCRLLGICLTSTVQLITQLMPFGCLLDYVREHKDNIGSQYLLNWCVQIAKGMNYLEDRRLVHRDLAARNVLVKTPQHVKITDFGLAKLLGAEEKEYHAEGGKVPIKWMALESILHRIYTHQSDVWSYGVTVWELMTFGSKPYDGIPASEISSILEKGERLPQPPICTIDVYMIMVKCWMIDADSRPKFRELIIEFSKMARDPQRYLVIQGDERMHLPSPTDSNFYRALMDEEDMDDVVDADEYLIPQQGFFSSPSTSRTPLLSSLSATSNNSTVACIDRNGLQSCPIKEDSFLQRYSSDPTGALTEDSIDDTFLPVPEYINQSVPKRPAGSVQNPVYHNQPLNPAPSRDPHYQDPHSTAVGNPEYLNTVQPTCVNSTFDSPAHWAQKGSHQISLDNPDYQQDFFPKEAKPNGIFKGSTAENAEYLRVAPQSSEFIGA
Sequence of Receptor tyrosine-protein kinase erbB-2 (P04626 whole entry): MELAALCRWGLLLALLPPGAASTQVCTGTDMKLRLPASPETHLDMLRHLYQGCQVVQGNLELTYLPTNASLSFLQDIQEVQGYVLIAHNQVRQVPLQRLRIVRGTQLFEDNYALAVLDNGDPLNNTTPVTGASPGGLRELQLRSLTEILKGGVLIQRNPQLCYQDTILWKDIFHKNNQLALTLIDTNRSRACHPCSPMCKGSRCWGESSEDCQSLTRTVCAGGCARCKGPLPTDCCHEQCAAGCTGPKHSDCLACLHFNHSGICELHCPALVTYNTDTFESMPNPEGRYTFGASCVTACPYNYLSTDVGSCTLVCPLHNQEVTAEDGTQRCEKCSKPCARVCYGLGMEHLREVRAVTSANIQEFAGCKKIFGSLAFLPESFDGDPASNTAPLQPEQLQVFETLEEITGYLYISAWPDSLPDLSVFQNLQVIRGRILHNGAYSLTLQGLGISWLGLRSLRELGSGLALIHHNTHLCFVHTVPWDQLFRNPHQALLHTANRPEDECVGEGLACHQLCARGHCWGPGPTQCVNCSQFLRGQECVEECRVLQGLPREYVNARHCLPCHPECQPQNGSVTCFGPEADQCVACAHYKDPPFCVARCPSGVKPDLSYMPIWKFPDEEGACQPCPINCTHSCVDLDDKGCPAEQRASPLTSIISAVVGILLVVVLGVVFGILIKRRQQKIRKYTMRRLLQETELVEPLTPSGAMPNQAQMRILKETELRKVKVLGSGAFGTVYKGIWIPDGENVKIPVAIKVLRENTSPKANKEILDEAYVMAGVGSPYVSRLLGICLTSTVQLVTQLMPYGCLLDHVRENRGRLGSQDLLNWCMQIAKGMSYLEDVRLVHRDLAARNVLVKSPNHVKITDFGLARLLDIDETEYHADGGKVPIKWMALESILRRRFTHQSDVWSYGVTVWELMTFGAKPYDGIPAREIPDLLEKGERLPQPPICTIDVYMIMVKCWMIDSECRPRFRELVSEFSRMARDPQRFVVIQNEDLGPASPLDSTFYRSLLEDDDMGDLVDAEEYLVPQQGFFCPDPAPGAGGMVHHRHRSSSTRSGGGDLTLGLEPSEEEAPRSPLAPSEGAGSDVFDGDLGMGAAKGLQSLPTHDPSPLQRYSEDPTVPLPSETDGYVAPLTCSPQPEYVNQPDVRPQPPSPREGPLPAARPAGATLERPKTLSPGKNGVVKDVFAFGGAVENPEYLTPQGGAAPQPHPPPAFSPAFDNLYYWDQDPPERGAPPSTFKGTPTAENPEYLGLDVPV

IC50 [1] [nM] | IC50 [2] [nM] | SMILES | IC50 [3] [nM] | IC50 [4] [nM] | half-life [5] [h] | AUCt [6] [ng·h/mL] | AUC [7] [ng·h/mL] | MRT [8] [h] | AUC(0-t) [9] [ng·h/mL] | Cmax [10] [ng/mL] | MRT [11] [h] | Cmax [12] [ng/mL] | beta t1/2 [13] [h] | Tmax [14] [h] | AUC(0-inf) [15] [ng·h/mL] | Tmax [16] [h] | also measured
232 | 53.3 | CN1CCN(C(=O)c2ccc(-c3ccc4ncnc(Nc5ccc(OCc6cccc(F)c6)c(Cl)c5)c4c3)o2)CC1 |  |  |  |  |  |  |  |  |  |  |  |  |  |  | 
26 | 13.1 | Fc1cccc(COc2ccc(Nc3ncnc4ccc(-c5ccc(CN6CCOCC6)o5)cc34)cc2Cl)c1 | 62.8 | 84.6 |  |  |  |  |  |  |  |  |  |  |  |  | 
 |  | C[S+]([O-])CCNCc1ccc(-c2ccc3ncnc(Nc4ccc(OCc5cccc(F)c5)c(Cl)c4)c3c2)o1.Cc1ccc(S(=O)(=O)O)cc1 (configuration not stated) |  |  | 2.32 | 4295 | 4309 | 5.38 | 50300 | 8880 | 5.88 | 645 | 2.64 | 3.5 | 53200 | 4.5 | 
18.7 | 15.9 | CS(=O)(=O)NCCNCc1ccc(-c2ccc3ncnc(Nc4ccc(OCc5cccc(F)c5)c(Cl)c4)c3c2)o1 |  |  |  |  |  |  |  |  |  |  |  |  |  |  | 
11.4 | 6.8 | CC(=O)N1CCN(Cc2ccc(-c3ccc4ncnc(Nc5ccc(OCc6cccc(F)c6)c(Cl)c5)c4c3)o2)CC1 |  |  |  |  |  |  |  |  |  |  |  |  |  |  | 

SMILES | IC50 [1] [nM] | IC50 [2] [nM] | IC50 [3] [nM] | IC50 [4] [nM] | half-life [5] [h] | AUCt [6] [ng·h/mL] | AUC [7] [ng·h/mL] | MRT [8] [h] | AUC(0-t) [9] [ng·h/mL] | Cmax [10] [ng/mL] | MRT [11] [h] | Cmax [12] [ng/mL] | beta t1/2 [13] [h] | Tmax [14] [h] | AUC(0-inf) [15] [ng·h/mL] | Tmax [16] [h] | also measured
CSCCNCc1ccc(-c2ccc3ncnc(Nc4ccc(OCc5cccc(F)c5)c(Cl)c4)c3c2)o1.Cc1ccc(S(=O)(=O)O)cc1 | 25.1 | 18.3 | 47.3 | 35.1 | 4.43 | 1994 | 2058 | 8.19 | 7890 | 854 | 8.34 | 242 | 4.18 | 3 | 8130 | 3 | Activity [17]: Non-toxic; Activity [18]: Non-toxic; Activity [19]: Non-toxic; Activity [20]: Non-toxic; Activity [21]: Non-toxic; solubility [22]: 3 µg/mL; Activity [23]: Non-toxic; inhibition in vivo at 200 mg/kg [24]: 74.6%; inhibition in vivo at 200 mg/kg [25]: 84.7%
